Biological target: T1, Extracellular calcium-sensing receptor (Homo sapiens, UniProt P41180)
T1 sequence (P41180 whole entry): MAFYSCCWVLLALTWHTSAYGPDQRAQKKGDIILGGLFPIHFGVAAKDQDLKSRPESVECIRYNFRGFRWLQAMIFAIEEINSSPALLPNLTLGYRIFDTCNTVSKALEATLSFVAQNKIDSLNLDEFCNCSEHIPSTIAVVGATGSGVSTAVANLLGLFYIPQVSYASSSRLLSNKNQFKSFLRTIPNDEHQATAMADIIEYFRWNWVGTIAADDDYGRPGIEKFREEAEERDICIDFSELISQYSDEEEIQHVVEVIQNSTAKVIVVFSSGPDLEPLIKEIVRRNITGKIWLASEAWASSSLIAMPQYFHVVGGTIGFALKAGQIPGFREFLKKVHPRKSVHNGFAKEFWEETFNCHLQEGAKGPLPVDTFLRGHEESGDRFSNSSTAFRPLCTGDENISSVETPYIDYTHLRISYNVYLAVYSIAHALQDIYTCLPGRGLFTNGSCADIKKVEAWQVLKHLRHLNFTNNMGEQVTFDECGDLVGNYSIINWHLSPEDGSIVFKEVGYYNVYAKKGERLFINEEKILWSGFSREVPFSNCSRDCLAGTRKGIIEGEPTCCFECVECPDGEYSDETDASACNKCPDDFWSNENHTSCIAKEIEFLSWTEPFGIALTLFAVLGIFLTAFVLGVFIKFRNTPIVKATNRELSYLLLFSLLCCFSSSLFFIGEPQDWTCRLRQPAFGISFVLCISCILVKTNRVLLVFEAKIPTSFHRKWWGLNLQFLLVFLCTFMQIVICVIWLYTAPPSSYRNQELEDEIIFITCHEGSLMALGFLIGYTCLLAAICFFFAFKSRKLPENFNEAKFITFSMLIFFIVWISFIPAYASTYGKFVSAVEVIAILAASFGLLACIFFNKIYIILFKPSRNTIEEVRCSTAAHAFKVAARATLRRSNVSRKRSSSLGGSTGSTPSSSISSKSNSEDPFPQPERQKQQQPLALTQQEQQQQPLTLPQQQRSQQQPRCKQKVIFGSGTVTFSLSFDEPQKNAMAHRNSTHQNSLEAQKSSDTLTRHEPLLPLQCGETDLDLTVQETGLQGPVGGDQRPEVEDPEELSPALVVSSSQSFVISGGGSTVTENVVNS
Assay: Inhibitory concentration was evaluated for in vitro calcilytic activity against human calcium receptor
Summary of the method: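 HEK 293 4.0-7 cells stably expressing human CaR, loaded with fluo-3. Intracellular Ca2+ rise triggered by raising extracellular Ca2+ from 1.0 to 1.3 mM. Peak fluorescence normalized to the response without compound. Eight concentrations tested in duplicate, top concentration 30 µM. IC50 normalized to an internal reference standard run in parallel in each assay.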

Row | IC50 [nM] | Compound
1 | 170 | Cc1nc(-c2ccccc2O)n(CCc2cccc(F)c2)c(=O)c1C
2 | 1100 | Cc1cc(=O)n(CCc2cccc(F)c2)c(-c2ccccc2O)n1
3 | 97 | CCc1c(C)nc(-c2ccccc2O)n(CCc2ccccc2F)c1=O
4 | 800 | Cc1c(C(F)(F)F)nc(-c2ccccc2O)n(CCc2ccccc2)c1=O
5 | 1900 | Cc1cc(=O)n(CCc2ccccc2)c(-c2ccccc2O)n1
6 | 200 | O=c1c2c(nc(-c3ccccc3O)n1CCc1cccc(F)c1)CCC2
7 | 140 | CCCc1c(C)nc(-c2ccccc2O)n(CCc2cccc(F)c2)c1=O
8 | 95 | Cc1nc(-c2ccccc2O)n(CCc2cccc(F)c2)c(=O)c1C(C)C
9 | 100 | CCc1c(C)nc(-c2ccccc2O)n(CCc2ccccc2)c1=O
10 | 140 | O=c1c2c(nc(-c3ccccc3O)n1CCc1ccccc1)CCCC2
11 | 200 | O=c1c2c(nc(-c3ccccc3O)n1CCc1ccccc1)CCC2
12 | 200 | Cc1nc(-c2ccccc2O)n(CCc2ccccc2)c(=O)c1C
13 | 1600 | Cc1cc(=O)n(CCc2ccccc2F)c(-c2ccccc2O)n1
